Consider 14 compounds from ChEMBL document CHEMBL4024781, “Comprehensive Synthesis of Amino Acid-Derived Thiazole Peptidomimetic Analogues to Understand the Enigmatic Drug/Substrate-Binding Site of P-Glycoprotein” (J Med Chem, 2018).

Series [1] in a line: Cytotoxicity in parental HEK293-pcDNA 3.1 transfected cells assessed as cell survival at 10 uM after 72 hrs by MTT assay. It counts as cell-based. The conditions noted are these: human, parental HEK293 cells transfected with pcDNA 3.1. The procedure, abridged:
(§1)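 HEK293 cells stably transfected with empty pcDNA3.1 vector or ABCB1 vector, kept in DMEM with 10% FBS, 1% penicillin/streptomycin, and 2 mg/mL G418 at 37°C in 5% CO2. Cells were seeded at 5000/well, and after 24 h treated with test compound alone, diluted from 10 mM DMSO stocks into medium. After 72 h, viability was read by MTT (4 mg/mL, 4 h), with formazan dissolved in DMSO and absorbance read at 570 nm.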

A further series deals with HEK293. Description: Potentiation of paclitaxel-induced cytotoxicity against parental HEK293-pcDNA 3.1 transfected cells assessed as fold reduction in paclitaxel IC50 at 10 uM pre-incubated for 1 hr before paclitaxel addition and measured after 72 hrs by MTT assay. It counts as functional, Homo sapiens. The essentials: (§2)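 HEK293 cells stably transfected with ABCB1 or empty pcDNA3.1 vector, kept in G418. Seeded at 5000/well and grown 24 h, then given modulator at 10 μM for 1 h before serially diluted paclitaxel (up to 10 μM). MTT read at 570 nm after 72 h. Paclitaxel IC50 from four experiments in triplicate. Fold resistance = IC50 with modulator ÷ IC50 of paclitaxel alone in vector-control cells.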

Series [2] is described as follows: Cytotoxicity in P-gp tranfected HEK293 cells assessed as cell survival at 10 uM after 72 hrs by MTT assay. In kind it is ADME, cell-based. The following applies: human, P-gp transfected HEK293 cells. The essentials: as §1
The target in series [3] is T1, P-gp (ABCB1) (Homo sapiens, UniProt P08183). Description: Inhibition of human P-gp expressed in high five insect cell membrane vesicles by measuring the vanadate-sensitive ATPase activity of P-gp at 0.5 uM preincubated for 5 mins in the presence of sodium orthovanadate measured after 20 mins by colorimetric method.
For series [4], the target named is T1, P-gp (ABCB1). The series is described as follows: Activation of human P-gp expressed in high five insect cell membrane vesicles by measuring the vanadate-sensitive ATPase activity of P-gp at 2.5 uM preincubated for 5 mins in the presence of sodium orthovanadate measured after 20 mins by colorimetric method. The conditions noted are these: read-out: Activity.

Series [5] has as its target T2, CYP3A4 (Homo sapiens, UniProt P08684). The series is described as follows: Inhibition of CYP3A4 (unknown origin) at 50 uM by fluorescence based-vivid CYP450 green screening kit based assay. In kind it is ADME.
The target of series [6] is T1, P-gp (ABCB1). The series is described as follows: Inhibition of human P-gp expressed in high five insect cell membrane vesicles by measuring the vanadate-sensitive ATPase activity of P-gp at 2.5 uM preincubated for 5 mins in the presence of sodium orthovanadate measured after 20 mins by colorimetric method.
Series [7] deals with T3, ATP-dependent translocase ABCB1 (Homo sapiens, UniProt P08183). The series is described as follows: Inhibition of human P-gp transfected in HEK293 cells assessed as potentiation of paclitaxel-induced cytotoxicity by measuring fold reduction in paclitaxel IC50 at 10 uM pre-incubated for 1 hr before paclitaxel addition and measured after 72 hrs by MTT assay. It counts as cell-based. The conditions noted are these: hek293, 72 h. The essentials: as §2

Series [8] addresses T4, Cytochrome P450 3A4 (Homo sapiens, UniProt P08684). Description: (§3) Inhibition of CYP3A4 (unknown origin) at 25 uM by fluorescence based-vivid CYP450 green screening kit based assay. The conditions noted are these: 25 µM. It counts as ADME.
Series [9] concerns the target T3, ATP-dependent translocase ABCB1. The series is described as follows: Displacement of [125I]-IAAP from human P-gp expressed in high five insect cell membrane vesicles preincubated for 10 mins followed by photocrosslinking for 10 mins by exposing under UV light for 10 mins by SDS-PAGE based method. The conditions noted are these: for inhibition (INH): human, 10 min. The essentials:
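Membrane vesicles from P-gp-expressing High Five insect cells (65–75 μg protein/100 μL) incubated with compound (0–5 or 0–10 μM) in 50 mM MES-Tris pH 6.8, 150 mM NaCl, 37 °C, 10 min; moved to 4 °C, 4–5 nM [125I]-IAAP added under subdued light; 366 nm UV 10 min; P-gp band incorporation quantified after SDS-PAGE, DMSO-only as 100%.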

For series [10], the target named is T2, CYP3A4. The series is described as §3. It counts as ADME.
Series [11] concerns the target T1, P-gp (ABCB1). The series is described as follows: Displacement of [125I]-IAAP from human P-gp expressed in high five insect cell membrane vesicles at >5 uM preincubated for 10 mins followed by photocrosslinking for 10 mins by exposing under UV light for 10 mins by SDS-PAGE based method. The following applies: probe [125I]-IAAP, read-out: Imax. The procedure, abridged:
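Membrane vesicles (65–75 μg protein/100 μL) incubated with compound (0–5 or 0–10 μM) in 50 mM MES-Tris pH 6.8, 150 mM NaCl, 37 °C 10 min, then moved to 4 °C. 4–5 nM [125I]-IAAP (2200 Ci/mmol) added under subdued light, cross-linked at 366 nm UV 10 min. P-gp band incorporation quantified after SDS-PAGE, DMSO-only sample = 100%.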

Series [12] addresses T1, P-gp (ABCB1). The series is described as follows: Activation of human P-gp expressed in high five insect cell membrane vesicles by measuring the vanadate-sensitive ATPase activity of P-gp at 0.05 uM preincubated for 5 mins in the presence of sodium orthovanadate measured after 20 mins by colorimetric method. The conditions noted are these: read-out: Activity.
In series [13] the target is T1, P-gp (ABCB1). The series is described as follows: Activation of human P-gp expressed in high five insect cell membrane vesicles by measuring the vanadate-sensitive ATPase activity of P-gp at 0.5 uM preincubated for 5 mins in the presence of sodium orthovanadate measured after 20 mins by colorimetric method. The following applies: read-out: Activity.
The target of series [14] is T4, Cytochrome P450 3A4. The series is described as follows: Inhibition of CYP3A4 (unknown origin). In kind it is ADME.
Series [15] deals with T1, P-gp (ABCB1). Description: Inhibition of human P-gp expressed in high five insect cell membrane vesicles by measuring the vanadate-sensitive ATPase activity of P-gp at 0.05 uM preincubated for 5 mins in the presence of sodium orthovanadate measured after 20 mins by colorimetric method.

Structures are written as SMILES.

T3 sequence (P08183 whole entry): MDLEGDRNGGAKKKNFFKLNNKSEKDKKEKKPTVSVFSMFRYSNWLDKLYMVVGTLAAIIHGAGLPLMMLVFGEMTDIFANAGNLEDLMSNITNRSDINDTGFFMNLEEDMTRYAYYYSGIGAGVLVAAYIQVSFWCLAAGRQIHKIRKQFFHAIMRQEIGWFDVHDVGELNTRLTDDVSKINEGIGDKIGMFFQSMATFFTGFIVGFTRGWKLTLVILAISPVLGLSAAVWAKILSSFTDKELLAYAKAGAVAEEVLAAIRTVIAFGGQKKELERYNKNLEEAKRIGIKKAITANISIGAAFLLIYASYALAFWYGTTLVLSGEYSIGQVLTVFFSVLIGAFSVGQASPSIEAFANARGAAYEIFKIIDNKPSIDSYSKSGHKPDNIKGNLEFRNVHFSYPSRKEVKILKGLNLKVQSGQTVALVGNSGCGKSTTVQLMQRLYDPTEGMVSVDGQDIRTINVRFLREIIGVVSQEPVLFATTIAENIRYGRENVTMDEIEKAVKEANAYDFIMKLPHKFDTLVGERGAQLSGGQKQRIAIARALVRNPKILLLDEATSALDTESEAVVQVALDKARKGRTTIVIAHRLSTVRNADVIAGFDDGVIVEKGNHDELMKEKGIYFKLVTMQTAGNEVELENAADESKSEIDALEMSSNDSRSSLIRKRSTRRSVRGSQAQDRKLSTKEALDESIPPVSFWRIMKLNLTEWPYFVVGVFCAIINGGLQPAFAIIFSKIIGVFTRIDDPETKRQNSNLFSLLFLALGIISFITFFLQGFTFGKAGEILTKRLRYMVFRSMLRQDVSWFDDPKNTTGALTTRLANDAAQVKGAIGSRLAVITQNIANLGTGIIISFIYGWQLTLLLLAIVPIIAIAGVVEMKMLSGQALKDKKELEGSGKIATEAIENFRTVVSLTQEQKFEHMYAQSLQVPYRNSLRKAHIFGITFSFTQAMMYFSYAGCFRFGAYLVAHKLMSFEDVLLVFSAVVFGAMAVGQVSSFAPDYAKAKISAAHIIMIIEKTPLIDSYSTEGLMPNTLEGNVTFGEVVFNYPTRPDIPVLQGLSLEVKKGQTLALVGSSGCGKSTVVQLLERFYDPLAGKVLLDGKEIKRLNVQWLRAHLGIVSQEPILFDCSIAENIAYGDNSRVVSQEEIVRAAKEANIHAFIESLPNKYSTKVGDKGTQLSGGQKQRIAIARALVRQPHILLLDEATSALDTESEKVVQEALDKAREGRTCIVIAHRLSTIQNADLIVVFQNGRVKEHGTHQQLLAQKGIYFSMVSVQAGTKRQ
T1 sequence (P08183 whole entry): as above
T2 sequence (P08684 whole entry): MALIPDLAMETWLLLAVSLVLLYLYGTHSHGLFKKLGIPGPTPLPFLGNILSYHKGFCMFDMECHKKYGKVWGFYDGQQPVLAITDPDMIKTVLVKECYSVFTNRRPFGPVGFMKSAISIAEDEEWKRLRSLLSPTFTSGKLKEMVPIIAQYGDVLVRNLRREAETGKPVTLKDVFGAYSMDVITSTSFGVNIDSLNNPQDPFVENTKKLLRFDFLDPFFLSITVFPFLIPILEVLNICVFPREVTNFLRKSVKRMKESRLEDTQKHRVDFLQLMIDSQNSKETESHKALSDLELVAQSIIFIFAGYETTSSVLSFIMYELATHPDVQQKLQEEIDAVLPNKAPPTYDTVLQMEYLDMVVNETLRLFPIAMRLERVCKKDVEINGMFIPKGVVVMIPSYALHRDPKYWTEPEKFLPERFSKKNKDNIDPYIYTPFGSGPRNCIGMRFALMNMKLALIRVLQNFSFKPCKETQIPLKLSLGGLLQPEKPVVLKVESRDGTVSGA
T4 sequence (P08684 whole entry): as above

Turning to `COc1ccc(CCN(C)CCCC(C#N)(c2ccc(OC)c(OC)c2)C(C)C)cc1OC` (stereo not drawn), the viability at 72 h, 10 µM in series [1] and in series [2] was above 80% in each case. Further, in the series with HEK293, the “fold change (FC)” value is given as 0.9.
Turning to `COc1cc(C(=O)N[C@H](c2nc(C(=O)NCC3CCC(F)(F)CC3)cs2)C(C)C)cc(OC)c1OC`, the inhibition at 20 min, 0.5 µM on P-gp (ABCB1) [3] was 27%. Also, the activity at 20 min, 2.5 µM on P-gp (ABCB1) [4] came out at 20.7%.
In the case of `COc1cc(C(=O)NC(Cc2ccccc2)c2nc(C(=O)NC3CCC(F)(F)CC3)cs2)cc(OC)c1OC` (stereo not drawn), the viability at 72 h, 10 µM in series [1] and in [2] was above 80% throughout. Besides, the inhibition at 50 µM at CYP3A4 [5] is 32.9%. In addition, at P-gp (ABCB1) [6], the inhibition at 20 min, 2.5 µM came to 42.5%. In addition, the “fold change (FC)” value in series [7] was 1.7; in the series on HEK293, 0.5. Besides, the entries for the “inhibition (INH)” value (at Cytochrome P450 3A4 [8]; in [9]) were “Not Active” and “Dose-dependent effect”, respectively. In series [9], the half-inhibitory concentration (IC50) was 760 nM. Besides, the inhibition at 20 min, 0.5 µM at P-gp (ABCB1) [3] turned out to be 39.6%.
Take `COc1cc(C(=O)N[C@H](c2nc(C(=O)NC3CCC(F)(F)CC3)cs2)C(C)C)cc(OC)c1OC`: the viability at 72 h, 10 µM in series [1] and in series [2] was above 80% in each case. The same compound returned an inhibition at 50 µM against CYP3A4 [5] of 28.7%. Further, on P-gp (ABCB1) [6], the inhibition at 20 min, 2.5 µM was 33.9%. In addition, the “fold change (FC)” value (in series [7]; in the series with HEK293) was 0.6 in each case. The compound also came in with an inhibition at 25 µM at CYP3A4 [10] of 9.32%. The Emax at 10 min at P-gp (ABCB1) [11] came to 90%. The same compound gave an IC50 in series [9] of 100 nM. Moreover, the “inhibition (INH)” value in [9] is on record as “Dose-dependent effect”. Besides, at P-gp (ABCB1) [3], the inhibition at 20 min, 0.5 µM was determined as 30.7%.
`CC(C)[C@H](NC(=O)c1cc(F)c(F)c(F)c1)c1nc(C(=O)NC2CCC(F)(F)CC2)cs1`: the inhibition at 20 min, 2.5 µM at P-gp (ABCB1) [6] worked out at 23.3%. On P-gp (ABCB1) [3], the inhibition at 20 min, 0.5 µM came to 16.6%.
Take `COc1cc(C(=O)NC(Cc2ccc(O)cc2)c2nc(C(=O)NC3CCC(F)(F)CC3)cs2)cc(OC)c1OC` (stereo not drawn): the inhibition at 20 min, 2.5 µM at P-gp (ABCB1) [6] worked out at 23%. For the same compound, at P-gp (ABCB1) [3], the inhibition at 20 min, 0.5 µM was 22.4%.
Consider `CC(C)[C@H](NC(=O)c1cccc(N)c1)c1nc(C(=O)Nc2ccccc2C(=O)c2ccccc2)cs1`, for which the viability at 72 h, 10 µM in series [1] and in series [2] was above 80% throughout. The compound further yielded an inhibition at 50 µM on CYP3A4 [5] of 83.3%. The “fold change (FC)” value in series [7] turned out to be 17.9; in the series with HEK293, 0.5. At CYP3A4 [10], the inhibition at 25 µM was 43.6%. Also, on P-gp (ABCB1) [12], the activity at 20 min, 0.05 µM amounted to 376%. In addition, at P-gp (ABCB1) [13], the activity at 20 min, 0.5 µM came to 308%.
Take `O[C@@H](COc1cccc2ncccc12)CN1CCN([C@@H]2c3ccccc3[C@@H]3[C@H](c4ccccc42)C3(F)F)CC1` [ZOSUQUIDAR]: the viability at 72 h, 10 µM in series [1] and in [2] was above 80% in each case.
Consider `COc1cc(C(=O)NC(c2nc(C(=O)NC3CCC(C(F)(F)F)CC3)cs2)C(C)C)cc(OC)c1OC` (stereo not drawn), for which the inhibition at 20 min, 2.5 µM at P-gp (ABCB1) [6] is 21.7%. In addition, the activity at 20 min, 0.5 µM at P-gp (ABCB1) [13] was at most 10%.
Turning to `CC(C)[C@H](NC(=O)C1CCC(F)(F)CC1)c1nc(C(=O)NC2CCC(F)(F)CC2)cs1`, the inhibition at 20 min, 2.5 µM on P-gp (ABCB1) [6] stood at 16.4%. In addition, the activity at 20 min, 0.5 µM at P-gp (ABCB1) [13] is at most 10%.
Turning to `COc1cc(C(=O)N[C@H](c2nc(C(=S)NC3CCC(F)(F)CC3)cs2)C(C)C)cc(OC)c1OC`, on P-gp (ABCB1) [6], the inhibition at 20 min, 2.5 µM stood at 25.9%. At P-gp (ABCB1) [3], the inhibition at 20 min, 0.5 µM came out at 37.4%.
As to `COc1cc(C(=O)N[C@H](c2nc(C(=O)N[C@@H]3CCCc4ccccc43)cs2)C(C)C)cc(OC)c1OC`, the viability at 72 h, 10 µM in [1] and in [2] was above 80% in each case. Besides, the “fold change (FC)” value in series [7] was 2.9; with HEK293, 1.4. Also, the activity at 20 min, 0.5 µM on P-gp (ABCB1) [13] worked out at 33.9%. Besides, the activity at 20 min, 2.5 µM on P-gp (ABCB1) [4] turned out to be 31.3%.
Consider `COc1cc(C(=O)N[C@H](c2nc(C(=O)Nc3ccccc3C(=O)c3ccccc3)cs2)C(C)C)cc(OC)c1OC`, for which the viability at 72 h, 10 µM in series [1] and in series [2] was above 80% throughout. Further, the “fold change (FC)” value turned out to be 0.6 in series [7] and 1 in the series on HEK293. Also, the activity at 20 min, 0.05 µM at P-gp (ABCB1) [12] was found to be 54%. This compound registered a 50% inhibitory concentration (IC50) at Cytochrome P450 3A4 [14] of 8230 nM. The activity at 20 min, 0.5 µM at P-gp (ABCB1) [13] was 83%. Moreover, the activity at 20 min, 2.5 µM on P-gp (ABCB1) [4] worked out at 88%.
On to `COc1cc(C(=O)N[C@H](c2nc(C(=O)NC3CCCCC3)cs2)C(C)C)cc(OC)c1OC`, for which the viability at 72 h, 10 µM in series [1] and in [2] was above 80% each time. The same compound came in with an inhibition at 50 µM against CYP3A4 [5] of 52%. Besides, the “fold change (FC)” value in [7] worked out at 0.6; in the series on HEK293 it was 1. The same compound returned an inhibition at 25 µM at CYP3A4 [10] of 7.03%. Besides, on P-gp (ABCB1) [3], the inhibition at 20 min, 0.5 µM worked out at 18%. At P-gp (ABCB1) [15], the inhibition at 20 min, 0.05 µM was 20%.
